Residues, ends and D or L forms follow the SMILES beside them. *: point of attachment. Succinyl(O17-estradiol) = C[C@]12CC[C@@H]3c4ccc(O)cc4CC[C@H]3[C@@H]1CC[C@@H]2OC(=O)CCC(=O)*; Acetyl(estradiol-3-yloxy) = C[C@]12CC[C@@H]3c4ccc(OCC(=O)*)cc4CC[C@H]3[C@@H]1CC[C@@H]2O
Tests used:
Mus musculus [1] = test: Toxicity in ovariectomized ICR mouse assessed as liver weight at 110.3 nmol/kg, po treated for 4 weeks measured after 1 day of last treatment; assay type: organism-based; settings: in vivo, 24 h
In short: (§1)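 OVX mice dosed orally once daily with 110.3 nmol/kg in 0.5% carboxymethylcellulose for 4 weeks. The day after the last dose, mice were anesthetized with pentobarbital (40.0 mg/kg ip) and killed; uteri, lungs, livers and spleens were removed and weighed directly and their morphology noted.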

Mus musculus [2] = test: Toxicity in ovariectomized ICR mouse assessed as effect on tail bleeding time at 110.3 nmol/kg, po treated for 4 weeks measured after 90 mins of last treatment; assay type: organism-based; settings: in vivo, 1.5 h
In short: (§2)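 OVX mice received 110.3 nmol/kg orally in 0.5% carboxymethylcellulose daily for 4 weeks. At 30 and 90 min after the last dose, a 2 mm tail cut was made with the mouse in a tube holder; blood was blotted every 30 s until bleeding stopped, and the time was recorded as bleeding time.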

Mus musculus [3] = test: Antiosteoporosis activity in ovariectomized ICR mouse assessed as weight of femur ash at 110.3 nmol/kg, po treated for 4 weeks measured after 1 day of last treatment; assay type: functional
In short: (§3)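 Female mice, ovariectomized (sham: laparotomy only); from day 5 post-surgery dosed orally once daily with 110.3 nmol/kg in 0.2 ml 0.5% carboxymethylcellulose for 4 weeks (vehicle to OVX/sham). Left femur taken the day after the last dose, cleaned of muscle, length measured, defatted in chloroform–methanol (2:1, 2×3 h), dried 120 °C 6 h and weighed, ashed 800 °C 8 h and weighed. Mineral content = ash/dry weight; femur ash dissolved in 6 N HCl, diluted, calcium by o-methylphenolphthalein complexone. n = 12.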

Mus musculus [4] = test: Antiosteoporosis activity in ovariectomized ICR mouse assessed as calcium content in femur at 110.3 nmol/kg, po treated for 4 weeks measured after 1 day of last treatment by o-methyl-phenolphthalein; assay type: functional; in short: as §3
Mus musculus [5] = test: Antiosteoporosis activity in ovariectomized ICR mouse assessed as mineral content in femur at 110.3 nmol/kg, po treated for 4 weeks measured after 1 day of last treatment; assay type: functional; in short: as §3
Mus musculus [6] = test: Antiosteoporosis activity in ovariectomized ICR mouse assessed as calcium level in serum at 110.3 nmol/kg, po treated for 4 weeks measured after 1 day of last treatment by o-methyl-phenolphthalein method; assay type: functional
In short: (§4)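 Ovariectomized female mice dosed orally with 110.3 nmol/kg in 0.5% carboxymethylcellulose once daily for 4 weeks, starting day 5 after surgery. Blood taken from the orbit the day after the last dose, stood 30 min, centrifuged 3000g for 20 min, serum stored at −20 °C. Calcium read by o-methylphenolphthalein complexone; phosphorus by molybdenum blue.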

Mus musculus [7] = test: Toxicity in ovariectomized ICR mouse assessed as effect on tail bleeding time at 110.3 nmol/kg, po treated for 4 weeks measured after 30 mins of last treatment; assay type: organism-based; settings: in vivo, 0.5 h; in short: as §2
Mus musculus [8] = test: Antiosteoporosis activity in ovariectomized ICR mouse assessed as length of femur at 110.3 nmol/kg, po treated for 4 weeks measured after 1 day of last treatment; assay type: functional; in short: as §3
Mus musculus [9] = test: Antiosteoporosis activity in ovariectomized ICR mouse assessed as phosphorous content in femur at 110.3 nmol/kg, po treated for 4 weeks measured after 1 day of last treatment by molybdenum blue method; assay type: functional
Mus musculus [10] = test: Antiosteoporosis activity in ovariectomized ICR mouse assessed as weight of dry femur at 110.3 nmol/kg, po treated for 4 weeks measured after 1 day of last treatment; assay type: functional
In short: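 Left femur taken the day after the last dose, cleaned of muscle, length measured, defatted in chloroform–methanol (2:1, 2×3 h), dried 120 °C 6 h and weighed, ashed 800 °C 8 h and weighed. Mineral content = ash/dry weight; femur ash dissolved in 6 N HCl, diluted, calcium by o-methylphenolphthalein complexone. n = 12.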

Mus musculus [11] = test: Toxicity in ovariectomized ICR mouse assessed as kidney weight at 110.3 nmol/kg, po treated for 4 weeks measured after 1 day of last treatment; assay type: organism-based; settings: in vivo, 24 h
Mus musculus [12] = test: Toxicity in ovariectomized ICR mouse assessed as effect on uterine weight at 110.3 nmol/kg, po treated for 4 weeks measured after 1 day of last treatment; assay type: organism-based; settings: in vivo, 24 h; in short: as §1
Mus musculus [13] = test: Toxicity in ovariectomized ICR mouse assessed as lung weight at 110.3 nmol/kg, po treated for 4 weeks measured after 1 day of last treatment; assay type: organism-based; settings: in vivo, 24 h; in short: as §1
Mus musculus [14] = test: Toxicity in ovariectomized ICR mouse assessed as spleen weight at 110.3 nmol/kg, po treated for 4 weeks measured after 1 day of last treatment; assay type: organism-based; settings: in vivo, 24 h; in short: as §1
Mus musculus [15] = test: Antiosteoporosis activity in ovariectomized ICR mouse assessed as phosphorous level in serum at 110.3 nmol/kg, po treated for 4 weeks measured after 1 day of last treatment by molybdenum blue method; assay type: functional; in short: as §4

Compound | Activity (Mus musculus [1]) | Time (Mus musculus [2]) | Activity (Mus musculus [3]) | Activity (Mus musculus [4]) | Activity (Mus musculus [5]) | Activity (Mus musculus [6]) | Time (Mus musculus [7]) | Activity (Mus musculus [8]) | Activity (Mus musculus [9]) | Activity (Mus musculus [10]) | Activity (Mus musculus [11]) | Activity (Mus musculus [12]) | Activity (Mus musculus [13]) | Activity (Mus musculus [14]) | Activity (Mus musculus [15])
C[C@]12CC[C@@H]3c4ccc(OCC(=O)N[C@@H](CCCNC(=N)N)C(=O)NCC(=O)N[C@@H](CC(=O)O)C(=O)N[C@@H](Cc5ccccc5)C(=O)O)cc4CC[C@H]3[C@@H]1CC[C@@H]2O ({Acetyl(estradiol-3-yloxy)}-RGDF-OH) | 1.336 g | 560 s | 33.56 mg | 57.42% | 0.596% | 3.24 mM | 557 s | 1.669 cm | 20.09% | 53.87 mg | 0.159 g | 0.067 g | 0.112 g | 0.177 g | 3.19 mM
C[C@]12CC[C@@H]3c4ccc(OCC(=O)N[C@@H](CCCNC(=N)N)C(=O)NCC(=O)N[C@@H](CC(=O)O)C(=O)N[C@@H](Cc5ccccc5)C(=O)N[C@@H](CCCNC(=N)N)C(=O)NCC(=O)N[C@@H](CC(=O)O)C(=O)N[C@@H](Cc5ccccc5)C(=O)O)cc4CC[C@H]3[C@@H]1CC[C@@H]2O ({Acetyl(estradiol-3-yloxy)}-RGDFRGDF-OH) | 1.439 g | 585 s | 36.74 mg | 63.92% | 0.623% | 3.05 mM | 592 s | 1.641 cm | 21.33% | 56.96 mg | 0.169 g | 0.061 g | 0.119 g | 0.131 g | 3.01 mM
C[C@]12CC[C@@H]3c4ccc(OCC(=O)N[C@@H](CCCNC(=N)N)C(=O)NCC(=O)N[C@@H](CC(=O)O)C(=O)N[C@@H](CO)C(=O)O)cc4CC[C@H]3[C@@H]1CC[C@@H]2O ({Acetyl(estradiol-3-yloxy)}-RGDS-OH) | 1.492 g | 577 s | 34.08 mg | 58.76% | 0.605% | 3.23 mM | 582 s | 1.646 cm | 20.24% | 53.89 mg | 0.193 g | 0.064 g | 0.128 g | 0.142 g | 2.98 mM
C[C@]12CC[C@@H]3c4ccc(OCC(=O)N[C@@H](CCCNC(=N)N)C(=O)NCC(=O)N[C@@H](CC(=O)O)C(=O)N[C@@H](CO)C(=O)N[C@@H](CCCNC(=N)N)C(=O)NCC(=O)N[C@@H](CC(=O)O)C(=O)N[C@@H](CO)C(=O)O)cc4CC[C@H]3[C@@H]1CC[C@@H]2O ({Acetyl(estradiol-3-yloxy)}-RGDSRGDS-OH) | 1.448 g | 559 s | 36.42 mg | 63.12% | 0.626% | 3.01 mM | 564 s | 1.657 cm | 21.56% | 56.6 mg | 0.17 g | 0.062 g | 0.11 g | 0.133 g | 2.91 mM
CC(C)[C@H](NC(=O)[C@H](CC(=O)O)NC(=O)CNC(=O)[C@H](CCCNC(=N)N)NC(=O)COc1ccc2c(c1)CC[C@@H]1[C@@H]2CC[C@]2(C)[C@@H](O)CC[C@@H]12)C(=O)O ({Acetyl(estradiol-3-yloxy)}-RGDV-OH) | 1.4 g | 577 s | 33.99 mg | 57.84% | 0.611% | 3.22 mM | 569 s | 1.67 cm | 20.24% | 53.97 mg | 0.167 g | 0.064 g | 0.109 g | 0.133 g | 2.99 mM
C[C@]12CC[C@@H]3c4ccc(O)cc4CC[C@H]3[C@@H]1CC[C@@H]2OC(=O)CCC(=O)N[C@@H](CCCNC(=N)N)C(=O)NCC(=O)N[C@@H](CC(=O)O)C(=O)N[C@@H](Cc1ccccc1)C(=O)O ({Succinyl(O17-estradiol)}-RGDF-OH) | 1.266 g | 568 s | 33.87 mg | 59.36% | 0.605% | 3.21 mM | 576 s | 1.64 cm | 20.56% | 54 mg | 0.16 g | 0.06 g | 0.109 g | 0.135 g | 3.01 mM
C[C@]12CC[C@@H]3c4ccc(O)cc4CC[C@H]3[C@@H]1CC[C@@H]2OC(=O)CCC(=O)N[C@@H](CCCNC(=N)N)C(=O)NCC(=O)N[C@@H](CC(=O)O)C(=O)N[C@@H](CO)C(=O)O ({Succinyl(O17-estradiol)}-RGDS-OH) | 1.537 g | 561 s | 34.17 mg | 59.34% | 0.604% | 3.18 mM | 575 s | 1.659 cm | 20.37% | 53.78 mg | 0.182 g | 0.063 g | 0.12 g | 0.15 g | 3.01 mM
C[C@]12CC[C@@H]3c4ccc(O)cc4CC[C@H]3[C@@H]1CC[C@@H]2OC(=O)CCC(=O)N[C@@H](CCCNC(=N)N)C(=O)NCC(=O)N[C@@H](CC(=O)O)C(=O)N[C@@H](CO)C(=O)N[C@@H](CCCNC(=N)N)C(=O)NCC(=O)N[C@@H](CC(=O)O)C(=O)N[C@@H](CO)C(=O)O ({Succinyl(O17-estradiol)}-RGDSRGDS-OH) | 1.479 g | 556 s | 36.48 mg | 65.16% | 0.625% | 3 mM | 562 s | 1.665 cm | 21.4% | 56.41 mg | 0.174 g | 0.065 g | 0.116 g | 0.149 g | 2.6 mM
CC(C)[C@H](NC(=O)[C@H](CC(=O)O)NC(=O)CNC(=O)[C@H](CCCNC(=N)N)NC(=O)CCC(=O)O[C@H]1CC[C@H]2[C@@H]3CCc4cc(O)ccc4[C@H]3CC[C@]12C)C(=O)O ({Succinyl(O17-estradiol)}-RGDV-OH) | 1.55 g | 560 s | 33.7 mg | 57.49% | 0.612% | 3.26 mM | 551 s | 1.672 cm | 20.14% | 54.01 mg | 0.178 g | 0.064 g | 0.125 g | 0.149 g | 3.04 mM
C[C@]12CC[C@@H]3c4ccc(O)cc4CC[C@H]3[C@@H]1CC[C@@H]2O [ESTRADIOL] | 1.552 g | 441 s | 32.22 mg | 57.28% | 0.608% | 3.24 mM | 417 s | 1.642 cm | 19.81% |  | 0.173 g | 0.108 g | 0.12 g | 0.144 g | 3.01 mM

Reference: ChEMBL document CHEMBL1137729, “Synthesis, evaluation and 3D QSAR analysis of novel estradiol-RGD octapeptide conjugates with oral anti-osteoporosis activity” (Eur J Med Chem, 2009)
